This is a sample that favours compounds with a hit; in the whole collection about 1.7% have one here.
LMPTP block = LMPTP phosphatase inhibitors, primary screen, biochemical, fluorescence intensity, uHTS; Low molecular weight phosphotyrosine protein phosphatase (Homo sapiens), P24666; recombinant LMPTP-A, OMFP fluorogenic substrate; inhibition, % at 20 µM; hit rate 0.22% among 360,000;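 active means compounds that cut the enzyme signal by at least half of the control window in the single-dose screen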;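 further: plate controls were DMSO wells with enzyme plus substrate for no effect and substrate without enzyme for full effect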
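Assay system: LMPTP-A enzyme. Input: 0.625 nM LMPTP-A final. Probe or stimulus: 400 µM OMFP. Compound dosing: single 20 µM dose. Schedule: 50 min dark incubation at room temperature. Detection: fluorescence intensity of OMFP turnover product. Read-out: percent inhibition versus substrate-only and uninhibited controls. Benchmarks: no-enzyme low control, uninhibited high control.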
SUMO1-SIM PPI = modulators of SUMO1 protein-protein interactions, primary screen, biochemical, uHTS; inhibition, % at 20 µM; AID 602429, 2012; hit rate 0.33% among 360,000; Small ubiquitin-related modifier 1 (Homo sapiens), P63165; SUMO1 binding to a labelled peptide, TR-FRET, 1 h; in the data active means inhibition above about 37%
Target sequence (P63165 whole entry, looked up): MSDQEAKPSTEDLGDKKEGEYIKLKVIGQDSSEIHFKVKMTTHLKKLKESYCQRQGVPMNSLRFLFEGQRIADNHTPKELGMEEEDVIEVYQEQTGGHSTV
Scp1 inh = Scp-1 phosphatase inhibitors, primary screen, biochemical, colorimetric, uHTS; Carboxy-terminal domain RNA polymerase II polypeptide A small phosphatase 1 (Homo …; Recombinant Scp1, phosphopeptide, malachite green phosphate absorbance; inhibition, % at 20 µM; hit rate 0.88% among 340,000;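 active means inhibition above about 50% at 20 µM, limit read from the data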;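 further: plate controls were DMSO wells with enzyme for no effect and wells lacking enzyme for full effect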
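Incubation: 45 min enzyme reaction at room temperature / System: truncated SCP-1 phosphatase (76-261aa) / Reagent: Phospho 17-mer peptide substrate / Buffer or medium: Acidic Tris acetate buffer with magnesium and detergent / Signal: absorbance at 630 nm / Doses: one concentration, 20 µM, with 1.0% DMSO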
DNMT1 block = human DNMT1 methyltransferase inhibitors, primary screen, biochemical, molecular beacon, fluorescence, HinP1I cleavage, uHTS; inhibition (reported as % activation of signal), % at 10 µM; hit rate 0.83% among 360,000; in the data active means inhibition above about 50%
STEP inh = STEP phosphatase inhibitors, primary screen, biochemical, fluorescence intensity, uHTS | hit rate 0.25% among 360,000 | Tyrosine-protein phosphatase non-receptor type 5 (Homo sapiens), P54829 | inhibition, % at 20 µM | recombinant STEP, OMFP fluorogenic substrate | AID 588621, 2011;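 active means inhibition at 20 µM, scaled per plate between control wells, above about 37%, limit read from the data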;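 further: 0% = DMSO with enzyme and substrate and 100% = substrate only without enzyme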
Target sequence (P54829 whole entry, looked up): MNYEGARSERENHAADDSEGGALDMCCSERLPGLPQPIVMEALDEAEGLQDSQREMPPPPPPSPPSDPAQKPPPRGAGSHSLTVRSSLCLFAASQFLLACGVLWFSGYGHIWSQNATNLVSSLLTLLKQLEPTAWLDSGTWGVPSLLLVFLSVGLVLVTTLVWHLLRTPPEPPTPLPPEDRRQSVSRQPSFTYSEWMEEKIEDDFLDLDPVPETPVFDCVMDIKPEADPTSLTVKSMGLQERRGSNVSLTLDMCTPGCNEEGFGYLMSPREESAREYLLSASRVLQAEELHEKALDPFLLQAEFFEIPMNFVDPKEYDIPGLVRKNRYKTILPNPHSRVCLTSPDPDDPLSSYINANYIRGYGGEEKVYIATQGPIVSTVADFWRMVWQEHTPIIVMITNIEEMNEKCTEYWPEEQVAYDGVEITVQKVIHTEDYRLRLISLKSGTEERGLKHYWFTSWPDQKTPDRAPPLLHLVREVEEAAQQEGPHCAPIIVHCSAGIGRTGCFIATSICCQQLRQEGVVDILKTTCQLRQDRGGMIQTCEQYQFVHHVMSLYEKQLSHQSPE
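Assay system: isolated STEP enzyme. Buffer or medium: pH 6.0 Bis-Tris with DTT and Tween 20. Also added: fluorogenic phosphatase substrate OMFP at 25 µM final. Dosing: 20 µM, 1% DMSO. Timing: 20 min reaction, room temperature, in the dark. Measured by: fluorescence intensity, excitation 480 nm, emission 540 nm. Evaluation: normalized % inhibition.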
Scp-1 conf = Scp-1 phosphatase inhibitors, retest, confirmation, biochemical, colorimetric, single concentration; recombinant SCP-1 catalytic domain, phosphate release, malachite green absorbance; shares compounds with Scp1 inh; hit rate 61% among 2,500; inhibition, % at 20 µM;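 further: plate controls were DMSO with enzyme for no effect and buffer wells lacking enzyme for full effect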
Scp-1 MG ctr = colorimetric readout interference by compounds, confirmation, artefact control for Scp-1 inhibitor project, biochemical, single concentration; 2,500 tested, under 10 active; AID 540313, 2011; apparent inhibition (interference), % at 20 µM; shares compounds with Scp1 inh; Colorimetric interference counterscreen, malachite green absorbance 630 nm;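 further: compounds added after enzyme reaction finished so only phosphate colour detection is probed; plate controls were DMSO wells with completed Scp-1 reaction for no effect and substrate wells lacking enzyme for full effect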
Scp1 DSF = Scp-1 binding by thermal shift, confirmation, orthogonal assay for Scp-1 inhibitor project, biophysical, differential scanning fluorimetry; Recombinant SCP1, Sypro Orange thermal shift Tm; thermal shift relative to vanadate control, % at 40 µM; hit rate 25% among 1,500; shares compounds with Scp1 inh;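 active means substances whose mean melting-temperature shift, as a percentage of the reference inhibitor's shift, reaches about 5.3%, limit read from the data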;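 further: 0% = Tm of DMSO wells and 100% = Tm with sodium orthovanadate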
* marks the source's active call; other numbers are inactive results; . = no result given.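 How the source made its calls, unless noted: active means inhibition of at least 30% at 20 µM; inactive means the rest.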

SMILES	LMPTP block	SUMO1-SIM PPI	Scp1 inh	DNMT1 block	STEP inh	Scp-1 conf	Scp-1 MG ctr	others
O=C(/C=C/c1ccc(Cl)cc1)NC(=S)Nc1ccccc1C(=O)O	3	-2	58*	5	6	67*	-13	Scp1 DSF=7.8*
Cc1cccc(CNC(=O)C2CCC(=O)N(CC3CCCCC3)C2)c1 (stereo unspecified)	0	3	.	7	1	.	.
CC(=O)Nc1ccc(C(=O)N2CCCCC2c2cc(C(=O)NCc3cccnc3)no2)cc1 (stereo unspecified)	-1	-2	.	8	-2	.	.
CCN(CC)S(=O)(=O)c1cccc(N=NC2=C(O)CCCC2=O)c1	1	-11	2	-6	0	.	.
CCOC(=O)C1CCN(C(=O)CCCCn2c(=O)[nH]c3ccccc3c2=O)CC1	0	-2	68*	2	0	-15	-7
CCNc1nc(NC(C)C)nc(-c2ccncc2)n1	-1	-1	.	0	-1	.	.
O=C(/C=C/c1ccc([N+](=O)[O-])cc1)c1ccco1	7	-12	1	3	0	.	.
C[C@@H]1NC(=O)c2cc([N+](=O)[O-])cc(I)c2OCC[C@@H](C(=O)NC(CC(=O)O)C(N)=O)NC(=O)[C@H](CCC(=O)O)NC1=O (stereo partly specified)	.	.	50*	.	.	53*	-13	Scp1 DSF=-4
Cc1ccc(S(=O)(=O)CCC(=O)N2CCN(c3ccc([N+](=O)[O-])cc3)CC2)cc1	1	-32	59*	-1	2	0	-8
CCOC(=O)c1csc(NC(=O)C2=COCCO2)n1	1	-3	1	-1	-1	.	.
Nc1cccc(C(=O)OCC(=O)Nc2cccc3c2C(=O)c2ccccc2C3=O)c1	0	19	17	-10	-3	.	.
COc1ccc(NC(=O)c2cc(C)nc3ccccc23)cc1S(=O)(=O)N1CCOCC1	0	-1	11	1	2	.	.
CN1CCC(NC(=O)c2cc(-c3cccc(Br)c3)nc3ccccc23)CC1	-1	-17	-8	-1	2	.	.
CCc1cccc(NC(=O)Cn2c3[n+](c4ccc(C(F)(F)F)cc42)CCCCC3)c1	-1	-2	19	0	2	.	.
O=C(Nc1cccc(NC(=O)c2ccccc2Cl)c1)c1ccco1	0	3	-10	1	1	.	.
C[C@H]1CN([C@@H](C)CO)C(=O)CCCn2nncc2CO[C@@H]1CN(C)C(=O)c1ccncc1	-2	3	.	3	1	.	.
O=C(NCc1ccco1)c1nc2c(nnn2Cc2ccccc2Cl)c(=O)[nH]1	0	3	-6	2	6	.	.
O=C1CCCN1CC(O)CS(=O)(=O)Cc1ccc(Cl)cc1 (stereo unspecified)	-2	2	-7	1	-1	0	-3
O=C(CCNC(=O)c1ccc([N+](=O)[O-])cc1)Nc1ccc(F)cc1	-1	-27	-5	-1	-2	.	.
Clc1ccccn1	2	4	3	-4	0	.	.
CN(O)/C=C1\C(=O)Nc2ccccc21	0	-8	65*	-2	1	0	-7
O=C(N/N=C/c1cc(Cl)cc([N+](=O)[O-])c1O)c1cc(-c2ccccn2)nc2ccccc12	0	11	104*	-9	15	88*	-10	Scp1 DSF=12*
CCCCC[C@H](C)N1C[C@H](COCc2ccccc2)Oc2cc(N3CCC[C@H]3COC)ccc2S1(=O)=O	5	1	.	.	.	.	.
Nn1c(-c2cccc(O)c2)nnc1-c1cccc(O)c1	0	1	-2	-6	2	.	.
NC(c1ccccc1)c1csc(Nc2ccc(C(=O)NCCCO)cn2)n1 (stereo unspecified)	-1	2	.	1	-2	.	.
SMILES	LMPTP block	SUMO1-SIM PPI	Scp1 inh	DNMT1 block	STEP inh	Scp-1 conf	Scp-1 MG ctr	others
Cc1ccccc1CNC(=O)CN1C(=O)c2ccccc2S1(=O)=O	0	-1	2	-2	0	.	.
CC(C)NC(=O)COc1coc(CN2CCN(C(=O)c3ccco3)CC2)cc1=O	0	1	19	3	4	.	.
CCN(CC(=O)Nc1c(F)cccc1F)C(=O)/C=C/c1ccc2c(c1)OCO2	-1	-5	5	-1	4	.	.
O=C(C[C@H]1C=C[C@@H](NC(=O)c2ccncc2)[C@@H](CO)O1)NCC1CC1	-2	2	.	.	.	.	.
O=C(O)c1cccc2cc(-c3ccccc3)oc(=O)c12	-1	-7	-13	1	2	.	.
COc1cc(Br)cc2cc(C(=O)N3CCN(C(=O)c4ccco4)CC3)c(=O)oc12	8	-3	56*	11	3	-7	-13
CC1(C)C(=O)Nc2ccccc2N1C(=O)COC(=O)CNS(=O)(=O)c1ccc(F)c(F)c1F	-1	-7	8	2	-3	.	.
O=C(NNC(=O)c1ccc(-c2ccccc2)cc1)c1ccccc1	31	2	74*	49	24	54*	-19	Scp1 DSF=5.7*
O=C(Nc1cc([N+](=O)[O-])ccc1F)C1CCN(S(=O)(=O)c2cccs2)CC1	0	-20	0	-5	0	.	.
O=C(O)c1ccc2c(c1)C(=O)/C(=C/c1ccccc1)C2=O	5	1	76*	15	0	53*	-20	Scp1 DSF=23*
CO/N=C(\C(=O)N[C@@H]1C(=O)N2C(C(=O)O)=C(COC(N)=O)CS[C@H]12)c1ccco1	-1	21	70*	35	7	67*	-10	Scp1 DSF=8.0*
CN(C)S(=O)(=O)c1cccc(C(=O)OCC(=O)Nc2sccc2C(N)=O)c1	17	20	57*	9	9	4	0
CC(C)CCC(C(=O)NC(C)c1ccccc1)C(=O)NC(C)c1ccccc1 (stereo unspecified)	52*	9	92*	22	10	57*	-21	Scp1 DSF=-29
COc1cc(-c2nnc(NC(=O)CCS(=O)(=O)c3ccccc3)o2)cc(OC)c1OC	0	-1	1	1	1	.	.

Source: PubChem
